Assay results from PMC6726451 (Science Advances, 2019).
Values joined by “and” are separate entries in the source; they are usually repeats but may differ in a detail not shown here. Identical values can stand only once.

Tests used:
TtClpP [1] = molecular target: T1, TtClpP (Thermus thermophilus, UniProt Q5SKM8); test: TAMRA-FP labeling of TtClpP active-site serines; assay type: biochemical; conditions: TAMRA-FP 5 μM, TtClpP 1 mg/ml, bortezomib 100 μM
EcClpP = EcClpP (Escherichia coli, UniProt P0A6G7); test: EcClpP peptidase activity, PKMamc degradation; assay type: biochemical
Outline: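 Purified E. coli ClpP was mixed in 50 mM Hepes (pH 7.6) and 50 mM NaCl with the fluorogenic tripeptide PKMamc (100 μM working concentration) and test compound, or a matching DMSO volume. AMC release was read at 340-nm excitation and 462-nm emission at defined intervals. An apparent IC50 was derived from peptidase activity.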

TtClpP [2] = molecular target: T1, TtClpP; test: FITC-casein degradation by TtClpP; assay type: biochemical; conditions: TtClpP 0.1 μM complex
Outline: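 FITC-casein, passed over a G25 column to remove free fluorescein, was used at 0.15 μM with TtClpP14 (0.1 μM). Test compound was added at a range of concentrations. Fluorescence rise was monitored at 440-nm excitation, 509-nm emission and 495-nm cutoff. Initial degradation rates after temperature equilibration were plotted against compound concentration.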

TtClpP [3] = molecular target: T1, TtClpP; test: FtsZ degradation by TtClpP, SDS-gel electrophoresis; assay type: biochemical; conditions: 200 μM and 2 mM bortezomib, 37°C, TtClpP 1 μM complex
Outline: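 Purified intrinsically disordered E. coli FtsZ (20 μM) was incubated at 37°C with TtClpP14 (1 μM) and the stated test-compound concentrations. Aliquots were withdrawn at set time points and resolved on a 15% SDS gel to follow FtsZ loss.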

TtClpP with TtClpX = TtClpP with TtClpX (Thermus thermophilus, UniProt Q5SKM8); test: TtClpP peptidase activity in the presence of TtClpX; assay type: biochemical
Outline: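 N-terminally truncated TtClpX and TtClpP were expressed in E. coli BL21RIL and purified by NiNTA and SEC. Concentrations are given as hexamer and tetradecamer. TtClpP (0.1 μM complex) was mixed with TtClpX at varying ClpX6/ClpP14 molar ratios in 50 mM Hepes (pH 7.6) and 50 mM NaCl, without or with 10 μM test compound. PKMamc hydrolysis was read at 340/462 nm, at 60°C unless otherwise indicated. The ratio giving half-maximal activation was derived from activation plotted against molar ratio.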

TtClpP [4] = molecular target: T1, TtClpP; test: Isothermal titration calorimetry fitted to the MWC model; assay type: binding
Outline: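 TtClpP (10 μM, cell) was titrated with test compound (1.4 mM, syringe) in 50 mM Hepes (pH 7.6) and 50 mM NaCl at 25°, 35° and 45°C. Solutions were degassed. Each run used 19 injections 150 s apart with stirring at 750 rpm, in replicates. Integrated heats were fitted by nonlinear least squares to an MWC model with 14 identical single-site subunits. The fit gave KR, KT, γ, enthalpies and active fraction N.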

TtClpP [5] = molecular target: T1, TtClpP; test: Dynamic light scattering, hydrodynamic radius of TtClpP; conditions: 5 mM bortezomib; for hydrodynamic radius Rhyd of TtClpP: TtClpP 3 μM
Outline: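 TtClpP (3 μM) was measured in 100 mM tris (pH 8.5), 100 mM NaCl and 5% glycerol, with no additive or with 5 mM bortezomib added, at 25° or 45°C. Each condition was run in triplicate, three times for each of two TtClpP samples. Hydrodynamic radius is the average of these replicates.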

TtClpP [6] = molecular target: T1, TtClpP; test: Solution-state methyl NMR of Ile-δ1-CH3-labeled TtClpP; assay type: binding; conditions: 2 mM bortezomib, TtClpP 250 μM, 60°C
Outline: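 Uniformly 2H,15N-labelled TtClpP carrying Ile-δ1-13CH3 labels, and its S97A mutant, were used. Protein was expressed in D2O and refolded from urea-solubilised inclusion bodies by NiNTA and SEC. Protein (250 μM) was mixed with 2 mM test compound or the DMSO equivalent in 100 mM tris (pH 8.5), 100 mM NaCl and 5% glycerol. 2D SOFAST-methyl-TROSY spectra were recorded at 700 MHz and 60°C, for 10–120 min per sample.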

S97A TtClpP = S97A TtClpP (Thermus thermophilus, UniProt Q5SKM8, S97A); assay type: binding; conditions: 2 mM bortezomib, S97A TtClpP 250 μM, 60°C
TtClpP [7] = molecular target: T1, TtClpP; test: MAS solid-state NMR chemical shift perturbations; assay type: binding; conditions: 10 mM bortezomib, sedimented TtClpP
MtbClpP1P2 complex [8] = molecular target: T2, MtbClpP1P2 complex (Mycobacterium tuberculosis, UniProt P9WPC3+P9WPC5); test: MtbClpP1P2 peptidase activity; assay type: biochemical
MtbClpXP1P2 complex = conditions: in vivo cell screen; cited from earlier work
proteasome = conditions: cited from earlier work
TtClpP [9] = molecular target: T1, TtClpP; test: TtClpP peptidase activity, PKMamc degradation; assay type: biochemical; conditions: Fig. 1B
MtbClpP1P2 complex [10] = molecular target: T2, MtbClpP1P2 complex; conditions: cited from earlier work
[11] = 35°C, absolute error 0.3 kcal/mol
[12] = 45°C, absolute error 0.3 kcal/mol

With `O=c1oc(Cl)c(Cl)c2ccccc12` [DCC, dichloroisocoumarin] the “TAMRA-FP labeling of TtClpP” value (TtClpP [1]) was “reduced the amount of TAMRA bound to ClpP”.

For `CC(C)C[C@H](NC(=O)[C@H](Cc1ccccc1)NC(=O)c1cnccn1)B(O)O` [bortezomib], the IC50 (EcClpP) was 1.6 µM, the “concentration dependence of FITC-casein degradation activation” value (TtClpP [2]) was “linear and no reduction of the activation was observed up to 100 μM” and the “effect on FITC-casein degradation” value (TtClpP [2]; FITC-casein 0.15 μM) was “a striking activation was observed”. For the same compound, the “FtsZ degradation by TtClpP” value (TtClpP [3]) was “degradation of FtsZ was observed”, the “effect on TtClpP peptidase activity in the presence of ClpX” value (TtClpP with TtClpX; bortezomib 10 μM, PKM-amc 100 μM) was “acted as an inhibitor” and the “ClpX6/ClpP14 ratio at half-maximal peptidase activity” value (TtClpP with TtClpX; bortezomib-loaded TtClpP, bortezomib 10 μM) was 2.4 ± 0.3 and 2.4. The “TtClpX6 concentration at half-maximal activation” value (TtClpP with TtClpX; in the presence of bortezomib, ratio 2.4) was 120 nM, the “TAMRA-FP labeling of TtClpP” value (TtClpP [1]) was “failed to observe any increase of TAMRA-FP labeling” and the “KT, association constant for the tense state” value (“KT, association constant” for short) (TtClpP [4]; 25°C) was “No apparent cooperativity”. For the same compound, the “N, fraction of active or binding-competent protein” value (“N, fraction” for short) (TtClpP [4]; 25°C) was 0.97, the “ΔHT, binding enthalpy of the T state” value (TtClpP [4]; 25°C) was “No apparent cooperativity” and the “ΔHγ, conformational enthalpy between R and T conformations” value (TtClpP [4]; 25°C) was “No apparent cooperativity”. For the same compound, the “γ, equilibrium constant between R and T conformations in the absence of the ligand” value (TtClpP [4]; 25°C) was “No apparent cooperativity”, the “ΔHR, binding enthalpy of the R state” value (TtClpP [4]; 25°C, absolute error 0.3 kcal/mol) was -0.5 kcal/mol and the “N, fraction” value (TtClpP [4]; 35°C) was 0.97. For the same compound, the “ΔHR, binding enthalpy of the R state” value (TtClpP [4]; [11]) was -0.9 kcal/mol, the “ΔHT, binding enthalpy of the T state” value (TtClpP [4]; [11]) was -0.1 kcal/mol and the “ΔHγ, conformational enthalpy between R and T conformations” value (TtClpP [4]; [11]) was -0.3 kcal/mol. For the same compound, the “KT, association constant” value (TtClpP [4]; 35°C, relative error 30%) was 28000 M⁻¹, the “γ, equilibrium constant between R and T conformations in the absence of the ligand” value (TtClpP [4]; 35°C, relative error 30%) was 3.3 and the “N, fraction” value (TtClpP [4]; 45°C) was 1.00. The “ΔHR, binding enthalpy of the R state” value (TtClpP [4]; [12]) was -1.5 kcal/mol, the “ΔHT, binding enthalpy of the T state” value (TtClpP [4]; [12]) was -0.3 kcal/mol and the “ΔHγ, conformational enthalpy between R and T conformations” value (TtClpP [4]; [12]) was -0.2 kcal/mol. For the same compound, the “KR, association constant for the relaxed state” value (TtClpP [4]; 45°C, relative error 30%) was 65000 M⁻¹, the “KT, association constant” value (TtClpP [4]; 45°C, relative error 30%) was 25000 M⁻¹ and the Kd (TtClpP [4]; Kd,R = KR^−1, R state, higher affinity) was 15 µM. The Kd (TtClpP [4]; Kd,T = KT^−1, T state, lower affinity) was 40 µM, the “free bortezomib concentration at the R↔T crossover point” value (TtClpP [4]; R and T equally populated, MWC model) was “around 2 μM” and the “increase in Rhyd of TtClpP on addition of bortezomib” value (TtClpP [5]) was “approximately 8 Å”. The “hydrodynamic radius Rhyd of TtClpP” value (TtClpP [5]; 25°C) was 6.673 ± 0.192 nm and 6.67 nm, the “hydrodynamic radius Rhyd of TtClpP” value (TtClpP [5]; 45°C) was 6.702 ± 0.176 nm and the “binding to wild-type TtClpP by spectral changes” value (TtClpP [6]) was “unambiguously confirms binding”. For the same compound, the “spectral changes of the S97A mutant” value (S97A TtClpP) was “no spectral changes were observed”, the “chemical shift perturbations on addition of bortezomib” value (TtClpP [7]) was “bortezomib interacts with the active site” and the “effect on MtbClpP1P2 peptidase activity” value (MtbClpP1P2 complex [8]) was “could also activate the peptidase activity of the MtbClpP1P2 complex”. The “effect on GFPssrA degradation by the MtbClpXP1P2 complex” value (MtbClpXP1P2 complex) was “inhibitor of GFPssrA degradation”, the “affinity for the chymotrypsin-like sites of the proteasome” value (proteasome) was “nanomolar affinity” and the “effect on the chymotrypsin site of the proteasome” value (proteasome) was “inhibits efficiently”. For the same compound, the “effect on the trypsin site of the proteasome” value (proteasome) was “paradoxical activation”.

With `NC(N)=O` [urea] the “TAMRA-FP labeling of TtClpP” value (TtClpP [1]) was “reduced the amount of TAMRA bound to ClpP”.

In the case of Bz-LL, the “activation of TtClpP peptidase activity compared with bortezomib” value (TtClpP [9]) is listed as “capable to activate TtClpP, albeit with lower efficiency” and the “activation of MtbClpP1P2” value (MtbClpP1P2 complex [10]) is listed as “most potent of these activators in Mtb”.
